In ChEMBL document CHEMBL4390662, “Design, synthesis and biological evaluation of novel α-acyloxy carboxamides via Passerini reaction as caspase 3/7 activators” (Eur J Med Chem, 2019):
pIC50: −log10 of the molar value. ≈ marks a conversion by molar mass, not a printed value. Calls of active or inactive are those of the source. The calls are words filed in the database; no cut-off is given here.

Tests used:
[1] = Selectivity index, ratio of IC50 for human WI38 cells to IC50 for mouse NFS60 cells
Summary of the method: (§1)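 SI calculated as IC50 on normal Wi-38 fibroblasts divided by IC50 on the cancer cell line. Both came from 72 h MTT assays.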

[2] = system: HepG2; assay: Cytotoxicity against human HepG2 cells assessed as cell growth inhibition incubated for 72 hrs by MTT assay; type: functional, cell-based; conditions: HepG2, 72 h
Summary of the method: (§2)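 Cells grown in RPMI-1640 with 10% FBS and seeded at 5×10^3 per well. After 24 h, serial concentrations given for 72 h at 37°C, 5% CO2. Then 5 mg/mL MTT stock added for 3 h, formazan dissolved in DMSO, A570 read. IC50 calculated from the curves.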

[3] = system: MCF7; assay: Potency index, ratio of doxorubicin IC50 to test compound IC50 against human MCF7 cells; type: functional
[4] = system: NFS-60; assay: Cytotoxicity against mouse NFS60 cells assessed as cell growth inhibition incubated for 72 hrs by MTT assay; type: functional, cell-based; conditions: NFS-60, 72 h; summary of the method: as §2
[5] = system: MCF7; assay: Cytotoxicity against human MCF7 cells assessed as cell growth inhibition incubated for 72 hrs by MTT assay; type: functional, cell-based; conditions: MCF7, 72 h; summary of the method: as §2
[6] = system: Staphylococcus aureus; assay: Antimicrobial activity against Staphylococcus aureus ATCC 25923 incubated for 24 hrs by agar well diffusion assay; type: functional
Summary of the method: (§3)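 Nutrient agar spread with 100 µL inoculum: bacteria at 1×10^8 CFU/mL, fungi at 1×10^6 CFU/mL. 10 mm wells loaded with 100 µL of compound in DMSO (final 1 mg/mL). Bacteria incubated 24 h at 37 °C, fungi 48 h at 28 °C. Inhibition zones measured in mm. Ciprofloxacin and fluconazole standards at 1 mg/mL, DMSO negative control.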

[7] = system: Escherichia coli; assay: Antimicrobial activity against Escherichia coli ATCC 25922 incubated for 24 hrs by agar well diffusion assay; type: functional; summary of the method: as §3
[8] = system: Pseudomonas aeruginosa; assay: Antimicrobial activity against Pseudomonas aeruginosa ATCC 27853 incubated for 24 hrs by agar well diffusion assay; type: functional; summary of the method: as §3
[9] = Selectivity index, ratio of IC50 for human WI38 cells to IC50 for human MCF7 cells; type: toxicity; conditions: WI38 cells versus MCF7 cells, read-out: Ratio IC50; summary of the method: as §1
[10] = system: Enterococcus faecalis; assay: Antimicrobial activity against Enterococcus faecalis ATCC 29212 incubated for 24 hrs by agar well diffusion assay; type: functional; summary of the method: as §3
[11] = Selectivity index, ratio of IC50 for human WI38 cells to IC50 for human HepG2 cells; type: toxicity; conditions: WI38 cells versus HepG2 cells, read-out: Ratio IC50; summary of the method: as §1
[12] = system: Candida albicans; assay: Antimicrobial activity against Candida albicans ATCC 90028 incubated for 48 hrs by agar well diffusion assay; type: functional; summary of the method: as §3
[13] = system: WI-38; assay: Cytotoxicity against human WI38 cells assessed as cell growth inhibition incubated for 72 hrs by MTT assay; type: cell-based; conditions: for pIC50: Homo sapiens, WI-38, 72 h; for EC100: human, wi-38, 72 h
Summary of the method: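 Wi-38 fibroblasts grown in DMEM with 10% FBS and seeded at 5×10^3 per well. Attachment 24 h, then serial concentrations for 72 h at 37°C, 5% CO2. MTT stock (5 mg/mL) added for 3 h at 37°C, DMSO solubilization, absorbance at 570 nm. IC50 estimated.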

[14] = system: Staphylococcus aureus; assay: Antimicrobial activity against Staphylococcus aureus ATCC 25923 incubated for 24 hrs by microdilution assay; type: functional
Summary of the method: (§4)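 Two-fold serial dilutions of test solutions made in Mueller Hinton broth and inoculated. Incubated at 37°C for 24 h. MIC taken as the lowest concentration with no growth. Ciprofloxacin is the antibacterial reference, fluconazole the antifungal one, and DMSO the blank.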

[15] = system: Escherichia coli; assay: Antimicrobial activity against Escherichia coli ATCC 25922 incubated for 24 hrs by microdilution assay; type: functional; conditions: ATCC 25922, 24 h; summary of the method: as §4
[16] = system: Candida albicans; assay: Antimicrobial activity against Candida albicans ATCC 90028 incubated for 24 hrs by microdilution assay; type: functional; summary of the method: as §4

MIC [14]	MIC [15] [mM]	MIC [16]	SMILES	Ratio IC50 [1]	pIC50 [2]	Ratio IC50 [3]	pIC50 [4]	pIC50 [5]	diameter of the inhibition zone (DIZ) [6]	diameter of the inhibition zone (DIZ) [7]	diameter of the inhibition zone (DIZ) [8]	selectivity ratio [9]	diameter of the inhibition zone (DIZ) [10]	selectivity ratio [11]	diameter of the inhibition zone (DIZ) [12]	pIC50 [13]	EC100 [13] [µM]
			Cc1ccc(C(=O)OC2(C(=O)Nc3ccc([N+](=O)[O-])cc3)CCCCC2)cc1	0.704	7.21	2 - 4	7.34	8.01	inactive	inactive	inactive	3.27	inactive	0.522	inactive	7.49	0.0064
inactive	3.53 (≈ 1020 µg/mL)	inactive	O=C1OC2(CCCCC2)C(=O)N1c1ccc([N+](=O)[O-])cc1	3.897	8.03	2 - 4	8.05	8.19	inactive	15 mm	15 mm	5.38	inactive	3.72	inactive	7.46	0.006
